≈ marks a conversion by molar mass, not a printed value.

For one series, the target named is Cytochrome P450 2C9 (Homo sapiens, UniProt P11712). Description: Inhibition of CYP2C9. The class given is ADME. The essentials: (§1)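 Inhibition tested separately against P450 isoforms 2C9, 2D6 and 3A4, with test concentrations up to 30 μM.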
The next series has as its target Cytochrome P450 2D6 (Homo sapiens, UniProt P10635). Description: Inhibition of CYP2D6. The class given is ADME. The essentials:
as §1

Series [1] is described as follows: Half life in rat at 10 mg/kg, po. On the set-up: dose 10 mg/kg, route oral. In kind it is ADME, organism-based. To be noted: in vivo. The method in brief:
(§2)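 Single-dose oral and intravenous administration in rats. Plasma PK parameters were derived from these dosings: clearance and Vss after iv dosing, and Cmax and AUC after oral dosing.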

Series [2] in a line: (§3) Oral bioavailability in rat at 10 mg/kg. In kind it is ADME, organism-based. The conditions noted are these: in vivo. The essentials:
as §2

Series [3] deals with Rattus norvegicus. Nature of the series: (§4) AUC in rat at 3 mg/kg, iv. In kind it is ADME, organism-based, Plasma. Set-up: dose 3 mg/kg, route intravenous. The conditions noted are these: in vivo. The essentials: as §2
A short description of series [4]: Aqueous solubility of the compound at pH 6.8. In kind it is physicochemical. The conditions noted are these: buffer. The essentials: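 Kinetic aqueous solubility at pH 6.8, reported in μg/mL.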
Series [5] concerns Human immunodeficiency virus 1. Nature of the series: Antiviral activity against R5 tropic HIV1 Ba-L infected in human PBMC assessed as inhibition of […] antigen expression. The class given is functional, organism-based. The conditions noted are these: Human immunodeficiency virus 1, Ba-L.
Series [6] concerns Human immunodeficiency virus 1. Nature of the series: Antiviral activity against multidrug-resistant R5 tropic HIV1 MM infected in human PBMC assessed as inhibition of […] antigen expression. The conditions noted are these: Human immunodeficiency virus 1, MM. The class given is functional, organism-based.
For series [7], the target named is T1, Cytochrome P450 3A4 (Homo sapiens, UniProt P08684). Nature of the series: Inhibition of CYP3A4. In kind it is ADME. The method in brief: as §1
T1 sequence (P08684 whole entry): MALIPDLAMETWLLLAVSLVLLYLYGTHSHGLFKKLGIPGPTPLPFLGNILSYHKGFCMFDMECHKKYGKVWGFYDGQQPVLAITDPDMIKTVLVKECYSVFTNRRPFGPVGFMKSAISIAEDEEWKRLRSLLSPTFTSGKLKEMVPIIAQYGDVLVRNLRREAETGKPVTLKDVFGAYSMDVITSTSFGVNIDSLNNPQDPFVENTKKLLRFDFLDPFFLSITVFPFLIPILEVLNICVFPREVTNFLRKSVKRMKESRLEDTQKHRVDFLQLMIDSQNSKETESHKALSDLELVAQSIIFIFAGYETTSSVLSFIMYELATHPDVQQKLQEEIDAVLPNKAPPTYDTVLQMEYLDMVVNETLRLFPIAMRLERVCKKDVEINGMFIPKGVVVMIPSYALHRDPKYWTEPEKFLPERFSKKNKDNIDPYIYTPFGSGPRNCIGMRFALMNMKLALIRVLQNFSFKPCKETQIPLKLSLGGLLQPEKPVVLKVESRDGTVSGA
A further series has as its system Caco-2. Description: Permeability across human Caco2 cell membrane. The class given is ADME, cell-based.
The nature of series [8]: Solubility of the compound. The class given is physicochemical. The method in brief:
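Kinetic aqueous solubility, determined at pH 6.8 and reported in […].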

Series [9] in a line: Cmax in rat at 10 mg/kg, po. The conditions noted are these: in vivo. On the set-up: dose 10 mg/kg, route oral. In kind it is ADME, organism-based.
Series [10] in a line: (§5) AUC in rat at 10 mg/kg, po. The class given is ADME, organism-based, Plasma. Set-up: dose 10 mg/kg, route oral. The conditions noted are these: plasma.
The nature of series [11]: as §4. To be noted: plasma. The class given is ADME, organism-based, Plasma. Set-up: dose 3 mg/kg, route intravenous. The method in brief: as §2
The nature of series [12]: Half life in rat at 3 mg/kg, iv. In kind it is ADME, organism-based. Set-up: dose 3 mg/kg, route intravenous. The conditions noted are these: in vivo.
Series [13] can be described thus: Clearance in rat at 3 mg/kg, iv. The class given is ADME, organism-based. Set-up: dose 3 mg/kg, route intravenous. The conditions noted are these: in vivo.
For series [14], the target named is C-C chemokine receptor type 5 (Homo sapiens, UniProt P51681). Description: Antagonist activity at human CCR5 expressed in CHO cells assessed as inhibition of MIP-1alpha-induced calcium mobilization Ca assay. The class given is functional, cell-based.
Sequence of C-C chemokine receptor type 5 (P51681 whole entry): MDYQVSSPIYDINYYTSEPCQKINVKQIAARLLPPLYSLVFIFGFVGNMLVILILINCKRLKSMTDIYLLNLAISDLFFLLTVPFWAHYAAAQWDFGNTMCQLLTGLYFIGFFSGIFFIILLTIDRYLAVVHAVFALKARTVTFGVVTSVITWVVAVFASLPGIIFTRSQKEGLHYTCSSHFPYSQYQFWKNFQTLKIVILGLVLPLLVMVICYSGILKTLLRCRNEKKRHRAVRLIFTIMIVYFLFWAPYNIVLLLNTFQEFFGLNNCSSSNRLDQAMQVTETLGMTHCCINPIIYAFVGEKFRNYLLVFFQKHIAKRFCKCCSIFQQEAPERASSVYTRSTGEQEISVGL
Series [15] concerns the target T1, Cytochrome P450 3A4. Description: Inhibition of CYP3A4 upto 30 uM. In kind it is ADME. The essentials: as §1
Series [16] has as its system Rattus norvegicus. Described as §5. The class given is ADME, organism-based, Plasma. Set-up: dose 10 mg/kg, route oral. To be noted: in vivo.
Series [17] relates to Rattus norvegicus. The series is described as §3. The conditions noted are these: in vivo. In kind it is ADME, organism-based. The method in brief: as §2

Sequence of Cytochrome P450 2D6 (P10635 whole entry): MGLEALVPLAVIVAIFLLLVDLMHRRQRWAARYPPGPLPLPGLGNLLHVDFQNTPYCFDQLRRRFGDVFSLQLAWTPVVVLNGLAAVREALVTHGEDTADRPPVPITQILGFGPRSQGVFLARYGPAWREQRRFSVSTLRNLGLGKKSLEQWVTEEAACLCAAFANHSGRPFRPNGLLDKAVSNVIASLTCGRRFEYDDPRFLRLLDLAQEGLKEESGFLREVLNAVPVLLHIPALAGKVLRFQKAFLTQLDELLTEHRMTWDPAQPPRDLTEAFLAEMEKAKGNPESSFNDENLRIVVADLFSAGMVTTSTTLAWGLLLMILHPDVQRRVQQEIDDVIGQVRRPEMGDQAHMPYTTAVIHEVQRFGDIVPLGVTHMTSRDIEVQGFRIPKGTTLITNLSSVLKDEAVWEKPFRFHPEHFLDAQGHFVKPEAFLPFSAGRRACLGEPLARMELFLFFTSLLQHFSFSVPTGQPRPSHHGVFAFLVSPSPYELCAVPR
Sequence of Cytochrome P450 2C9 (P11712 whole entry, canonical isoform): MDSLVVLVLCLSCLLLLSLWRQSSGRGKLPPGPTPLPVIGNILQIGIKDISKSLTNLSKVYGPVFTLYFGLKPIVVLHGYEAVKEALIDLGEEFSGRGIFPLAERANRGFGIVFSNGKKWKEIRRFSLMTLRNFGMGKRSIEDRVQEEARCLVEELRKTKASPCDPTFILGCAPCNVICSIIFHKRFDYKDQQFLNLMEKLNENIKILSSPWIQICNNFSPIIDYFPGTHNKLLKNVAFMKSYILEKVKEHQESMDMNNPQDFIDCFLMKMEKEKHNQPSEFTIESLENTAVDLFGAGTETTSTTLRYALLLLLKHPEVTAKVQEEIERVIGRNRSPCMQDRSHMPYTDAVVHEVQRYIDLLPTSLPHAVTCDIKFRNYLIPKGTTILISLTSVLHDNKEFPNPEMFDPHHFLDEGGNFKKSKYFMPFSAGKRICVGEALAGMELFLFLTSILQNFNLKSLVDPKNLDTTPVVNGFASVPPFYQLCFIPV

For `CCCCN1C(=O)C(CC2CCCCC2)NC(=O)C12CCN(Cc1ccc(Oc3ccccc3)cc1)CC2.Cl` (racemic), the IC50 was 5.5 µM against Cytochrome P450 2C9 and 7.8 µM against Cytochrome P450 2D6. Besides, in series [1], the half-life is 103 min. In [2], this molecule came in with a bioavailability of 1.9%. In the series with Rattus norvegicus [3], this molecule yielded an AUC of 400 ng·h/mL. In addition, the solubility in series [4] is < 0.2 µg/mL.
Take `COC[C@@H](c1ccc(C(F)(F)F)cc1)N1CCN(C2(C)CCN(C(=O)c3c(C)ncnc3C)CC2)C[C@@H]1C` [VICRIVIROC]: the half-maximal inhibitory concentration (IC50) in series [5] turned out to be 0.004 µM; in [6] it was 0.003 µM.
For `CCCCN1C(=O)[C@H]([C@@H](O)C2CCCCC2)NC(=O)C12CCN(Cc1ccc(Oc3ccc(C(=O)O)cc3)cc1)CC2.Cl`, the IC50 against Cytochrome P450 2C9, on Cytochrome P450 2D6 and against Cytochrome P450 3A4 [7] was > 30 µM throughout. Moreover, the permeability in the series with Caco-2 worked out at 2.1 ×10⁻⁶ cm/s. In addition, the solubility in series [8] amounted to 80 µM. The molecule further gave a Cmax in series [9] of 260 ng/mL. Also, the half-life in [1] was found to be 19.2 min; in series [12] it was 16.2 min. In addition, the AUC was determined as 213 ng·h/mL in series [10] and 988 ng·h/mL in series [11]. Moreover, in series [2], the bioavailability worked out at 6.5%. This molecule also displayed a clearance in [13] of 50.9 mL/min/kg.
For `CCCCN1C(=O)[C@@H]([C@H](O)C(C)C)NC(=O)C12CCN(Cc1ccc(Oc3ccccc3)cc1)CC2`, the IC50 is 0.084 µM in series [14], > 30 µM against Cytochrome P450 2C9, > 30 µM against Cytochrome P450 2D6 and > 30 µM at Cytochrome P450 3A4 [7].
On to `CCCCN1C(=O)[C@H]([C@H](O)C2CCCCC2)NC(=O)C12CCN(Cc1ccc(Oc3ccc(C(=O)O)cc3)cc1)CC2`, for which the IC50 on Cytochrome P450 2C9, against Cytochrome P450 2D6 and against Cytochrome P450 3A4 [7] was > 30 µM in each case. This molecule also returned a permeability in the series on Caco-2 of 1.6 ×10⁻⁶ cm/s. This molecule also yielded a solubility in series [8] of 85 µM (≈ 49.1 µg/mL). Besides, the concentration in series [9] peaked (Cmax) at 280 ng/mL. The half-life in series [1] is 14.4 min. The AUC in series [10] amounted to 126 ng·h/mL.
With `CCCCN1C(=O)C(CC(C)C)NC(=O)C12CCN(Cc1ccc(Oc3ccccc3)cc1)CC2.Cl` (racemic), the 50% inhibitory concentration (IC50) against Cytochrome P450 2C9 is 5.9 µM; at Cytochrome P450 2D6, 4.6 µM; at Cytochrome P450 3A4 [7], 19.7 µM. This molecule also displayed a half-life in [1] of 75.7 min. Moreover, the bioavailability in series [2] came to 1.3%. In the series with Rattus norvegicus [3], this molecule registered an exposure (AUC) of 372 ng·h/mL.
`CCCCN1C(=O)[C@@H]([C@@H](O)C2CCCCC2)NC(=O)C12CCN(Cc1ccc(Oc3ccc(C(=O)O)cc3)cc1)CC2.Cl`: the IC50 against Cytochrome P450 2C9 is 18 µM; against Cytochrome P450 2D6 it was > 30 µM; at Cytochrome P450 3A4 [7] it was > 30 µM. Besides, the solubility in [8] stood at 81 µM. The Cmax in series [9] stood at 70 ng/mL. The half-life in series [1] is 35.2 min. The AUC in series [10] was 67.5 ng·h/mL.
With `CCCCN1C(=O)[C@@H]([C@H](O)C2CCCCC2)NC(=O)C12CCN(Cc1ccc(Oc3ccccc3)cc1)CC2.Cl`, the concentration for half-maximal inhibition (IC50) on Cytochrome P450 2C9 is 3.7 µM; against Cytochrome P450 2D6, 9.8 µM; against Cytochrome P450 3A4 [7] it was > 30 µM. At Cytochrome P450 3A4 [15], the “inhibition (INH)” value is “Not Active”.
`CCCCN1C(=O)[C@H](CC2CCCCC2)NC(=O)C12CCN(Cc1ccc(Oc3ccc(C(=O)O)cc3)cc1)CC2.Cl`: the IC50 on Cytochrome P450 2C9 is 8.8 µM; on Cytochrome P450 2D6 it was > 30 µM; against Cytochrome P450 3A4 [7], 24.9 µM. This molecule registered a Cmax in series [9] of 2400 ng/mL. The half-life in series [1] is 48.4 min; in [12], 11.1 min. In addition, the results for the AUC in the series with Rattus norvegicus [16] and in the series on Rattus norvegicus [3] were 10532 ng·h/mL and 3091 ng·h/mL, respectively. In addition, the F in the series with Rattus norvegicus [17] is reported as 34%. The clearance in [13] is 16 mL/min/kg.
In the case of `Cc1ccc(-c2ccc3c(c2)C=C(C(=O)Nc2ccc(C[N+](C)(C)C4CCOCC4)cc2)CCC3)cc1`, the results for the IC50 in series [5] and in series [6] were 0.028 µM and 0.014 µM, respectively.
In the case of `CCCCN1C(=O)[C@@H]([C@H](O)C2CCCCC2)NC(=O)C12CCN(Cc1ccc(Oc3ccc(C(=O)O)cc3)cc1)CC2.Cl` [APLAVIROC HYDROCHLORIDE], the IC50 on Cytochrome P450 2C9, against Cytochrome P450 2D6 and on Cytochrome P450 3A4 [7] was > 30 µM throughout. The permeability in the series with Caco-2 was found to be 3.8 ×10⁻⁶ cm/s. For the same molecule, in [8], the solubility was determined as 70 µM. Moreover, the peak level in series [9] (Cmax) was 2360 ng/mL. Besides, the half-life was 120 min in [1] and 21.8 min in series [12]. The AUC in series [10] is 3420 ng·h/mL; in series [11] it was 4400 ng·h/mL. This molecule yielded a bioavailability in series [2] of 23%. The same molecule yielded a clearance in series [13] of 11.3 mL/min/kg.
Turning to `Cc1c(O)cccc1C(=O)N[C@@H](CSc1ccccc1)[C@H](O)CN1C[C@H]2CCCC[C@H]2C[C@H]1C(=O)NC(C)(C)C`, in series [6], the half-inhibitory concentration (IC50) was > 1 µM.

Values taken from ChEMBL document CHEMBL1667838, “Spirodiketopiperazine-based CCR5 antagonist: discovery of an antiretroviral drug candidate” (Bioorg Med Chem Lett, 2011).
